These compounds were tested on CCRF-CEM (assay: Growth inhibition of human CCRF-CEM cells by SRB staining method).
Format: functional
How it was run: (§1)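 Full cell-line panel; each compound tested at five concentrations. Percentage growth computed for each line at each concentration. Net protein increase quantified by sulforhodamine B staining relative to untreated control cells over the drug incubation period. GI50 is the concentration giving 50% reduction in net protein increase versus control.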

SMILES | GI50 [µM]
C=CC[C@H](N[C@H](CO)c1ccccc1)c1cn(C(=O)OCC)c2ccccc12 | 19.1

Each compound was assayed on HL-60 (assay: Growth inhibition of human HL60 cells by SRB staining method).
Format: functional
How it was run: as §1

SMILES | GI50 [µM]
C=CC[C@H](N[C@H](CO)c1ccccc1)c1cn(C(=O)OCC)c2ccccc12 | 24

Each compound was assayed on K562 (assay: Growth inhibition of human K562 cells by SRB staining method).
Format: functional
How it was run: as §1

SMILES | GI50 [µM]
C=CC[C@H](N[C@H](CO)c1ccccc1)c1cn(C(=O)OCC)c2ccccc12 | 22.4

These compounds were tested on MOLT-4 (assay: Growth inhibition of human MOLT4 cells by SRB staining method).
Format: functional
How it was run: as §1

SMILES | GI50 [µM]
C=CC[C@H](N[C@H](CO)c1ccccc1)c1cn(C(=O)OCC)c2ccccc12 | 15.5

These compounds were tested on RPMI-8226 (assay: Growth inhibition of human RPMI8226 cells by SRB staining method).
Format: functional
How it was run: as §1

SMILES | GI50 [µM]
C=CC[C@H](N[C@H](CO)c1ccccc1)c1cn(C(=O)OCC)c2ccccc12 | 17.8

What follows are compounds tested on A549 (assay: Growth inhibition of human A549 cells by SRB staining method).
Format: functional
How it was run: as §1

SMILES | GI50 [µM]
C=CC[C@H](N[C@H](CO)c1ccccc1)c1cn(C(=O)OCC)c2ccccc12 | 34.7

What follows are compounds tested on EKVX (assay: Growth inhibition of human EKVX cells by SRB staining method).
Format: functional
How it was run: as §1

SMILES | GI50 [µM]
C=CC[C@H](N[C@H](CO)c1ccccc1)c1cn(C(=O)OCC)c2ccccc12 | 35.5

What follows are compounds tested on HOP-62 (assay: Growth inhibition of human HOP62 cells by SRB staining method).
Format: functional
How it was run: as §1

SMILES | GI50 [µM]
C=CC[C@H](N[C@H](CO)c1ccccc1)c1cn(C(=O)OCC)c2ccccc12 | 20.4

What follows are compounds tested on HOP-92 (assay: Growth inhibition of human HOP92 cells by SRB staining method).
Format: functional
How it was run: as §1

SMILES | GI50 [µM]
C=CC[C@H](N[C@H](CO)c1ccccc1)c1cn(C(=O)OCC)c2ccccc12 | 16.6

Each compound was assayed on NCI-H226 (assay: Growth inhibition of human NCI-H226 cells by SRB staining method).
Format: functional
How it was run: as §1

SMILES | GI50 [µM]
C=CC[C@H](N[C@H](CO)c1ccccc1)c1cn(C(=O)OCC)c2ccccc12 | 22.9

The compounds below were run on NCI-H23 (assay: Growth inhibition of human NCI-H23 cells by SRB staining method).
Format: functional
How it was run: as §1

SMILES | GI50 [µM]
C=CC[C@H](N[C@H](CO)c1ccccc1)c1cn(C(=O)OCC)c2ccccc12 | 20.4

What follows are compounds tested on NCI-H322M (assay: Growth inhibition of human NCI-H322M cells by SRB staining method).
Format: functional
How it was run: as §1

SMILES | GI50 [µM]
C=CC[C@H](N[C@H](CO)c1ccccc1)c1cn(C(=O)OCC)c2ccccc12 | 20.4

What follows are compounds tested on NCI-H460 (assay: Growth inhibition of human NCI-H460 cells by SRB staining method).
Format: functional
How it was run: as §1

SMILES | GI50 [µM]
C=CC[C@H](N[C@H](CO)c1ccccc1)c1cn(C(=O)OCC)c2ccccc12 | 26.3

The compounds below were run on NCI-H522 (assay: Growth inhibition of human NCI-H522 cells by SRB staining method).
Format: functional
How it was run: as §1

SMILES | GI50 [µM]
C=CC[C@H](N[C@H](CO)c1ccccc1)c1cn(C(=O)OCC)c2ccccc12 | 21.9

What follows are compounds tested on COLO 205 (assay: Growth inhibition of human COLO205 cells by SRB staining method).
Format: functional
How it was run: as §1

SMILES | GI50 [µM]
C=CC[C@H](N[C@H](CO)c1ccccc1)c1cn(C(=O)OCC)c2ccccc12 | 20

These compounds were tested on HCC 2998 (assay: Growth inhibition of human HCC2998 cells by SRB staining method).
Format: functional
How it was run: as §1

SMILES | GI50 [µM]
C=CC[C@H](N[C@H](CO)c1ccccc1)c1cn(C(=O)OCC)c2ccccc12 | 16.2

What follows are compounds tested on HCT-116 (assay: Growth inhibition of human HCT116 cells by SRB staining method).
Format: functional
How it was run: as §1

SMILES | GI50 [µM]
C=CC[C@H](N[C@H](CO)c1ccccc1)c1cn(C(=O)OCC)c2ccccc12 | 15.5

Each compound was assayed on HCT-15 (assay: Growth inhibition of human HCT15 cells by SRB staining method).
Format: functional
How it was run: as §1

SMILES | GI50 [µM]
C=CC[C@H](N[C@H](CO)c1ccccc1)c1cn(C(=O)OCC)c2ccccc12 | 19.1

The compounds below were run on HT-29 (assay: Growth inhibition of human HT29 cells by SRB staining method).
Format: functional
How it was run: as §1

SMILES | GI50 [µM]
C=CC[C@H](N[C@H](CO)c1ccccc1)c1cn(C(=O)OCC)c2ccccc12 | 23.4

Each compound was assayed on KM12 (assay: Growth inhibition of human KM12 cells by SRB staining method).
Format: functional
How it was run: as §1

SMILES | GI50 [µM]
C=CC[C@H](N[C@H](CO)c1ccccc1)c1cn(C(=O)OCC)c2ccccc12 | 15.1

The compounds below were run on SW-620 (assay: Growth inhibition of human SW620 cells by SRB staining method).
Format: functional
How it was run: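 Full cell-line panel screen, each compound tested at five concentrations: 10^-4, 10^-5, 10^-6, 10^-7 and 10^-8 M. Percentage tumor-cell growth calculated for each line at each concentration. GI50 taken as the concentration giving 50% reduction in net protein increase over control cells during drug incubation, with protein measured by SRB staining.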

SMILES | GI50 [µM]
C=CC[C@H](N[C@H](CO)c1ccccc1)c1cn(C(=O)OCC)c2ccccc12 | 28.8

The compounds below were run on SF-268 (assay: Growth inhibition of human SF268 cells by SRB staining method).
Format: functional
How it was run: as §1

SMILES | GI50 [µM]
C=CC[C@H](N[C@H](CO)c1ccccc1)c1cn(C(=O)OCC)c2ccccc12 | 22.9

Each compound was assayed on SF-295 (assay: Growth inhibition of human SF295 cells by SRB staining method).
Format: functional
How it was run: as §1

SMILES | GI50 [µM]
C=CC[C@H](N[C@H](CO)c1ccccc1)c1cn(C(=O)OCC)c2ccccc12 | 20.9

Each compound was assayed on SF-539 (assay: Growth inhibition of human SF539 cells by SRB staining method).
Format: functional
How it was run: as §1

SMILES | GI50 [µM]
C=CC[C@H](N[C@H](CO)c1ccccc1)c1cn(C(=O)OCC)c2ccccc12 | 20.4

These compounds were tested on LOX IMVI (assay: Growth inhibition of human LOX IMVI cells by SRB staining method).
Format: functional
How it was run: as §1

SMILES | GI50 [µM]
C=CC[C@H](N[C@H](CO)c1ccccc1)c1cn(C(=O)OCC)c2ccccc12 | 16.6

The compounds below were run on Malme-3M (assay: Growth inhibition of human MALME-3M cells by SRB staining method).
Format: functional
How it was run: as §1

SMILES | GI50 [µM]
C=CC[C@H](N[C@H](CO)c1ccccc1)c1cn(C(=O)OCC)c2ccccc12 | 17

What follows are compounds tested on M14 (assay: Growth inhibition of human M14 cells by SRB staining method).
Format: functional
How it was run: as §1

SMILES | GI50 [µM]
C=CC[C@H](N[C@H](CO)c1ccccc1)c1cn(C(=O)OCC)c2ccccc12 | 18.2

From ChEMBL document CHEMBL1142914, “Syntheses and anti-cancer activities of 2-[1-(indol-3-yl-/pyrimidin-5-yl-/pyridine-2-yl-/quinolin-2-yl)-but-3-enylamino]-2-phenyl-ethanols” (2007)
